Assay results reported in ChEMBL document CHEMBL1649333, “In vivo efficacy of simulated human dosing regimens of prolonged-infusion doripenem against carbapenemase- producing Klebsiella pneumoniae” (2010).
In brackets after ≈: the same amount, converted by molar mass. Activity calls are given as the source filed them. No cut-off for these calls is given here.

Assays:
[1] = fT>MIC in Klebsiella pneumoniae isolate KPC 361 infected in human at 1 g administered as 4 hrs infusion every 8 hrs; format: functional
Klebsiella pneumoniae [2] = assay: Antimicrobial activity against Klebsiella pneumoniae isolate KPC 361 in immunocompromized mouse thigh infection model assessed as reduction in bacterial load in mouse thigh at 2 g after 24 hrs; format: functional, organism-based; conditions: Thigh muscle
Procedure, shortened: (§1)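 Neutropenic murine thigh model. Cyclophosphamide 150 and 100 mg/kg i.p. at 4 and 1 days pre-inoculation. Uranyl nitrate 5 mg/kg i.p. at day −3 for renal impairment. Each thigh injected i.m. with ~10⁶ CFU/ml, 0.1 ml. At 2 h, s.c. doripenem regimens simulating human fT>MIC for 1 or 2 g q8h 4-h infusion; saline controls. Thighs plated at 24 h; Δlog₁₀ CFU vs 0-h controls; stasis <1 log change.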

Klebsiella pneumoniae [3] = assay: Antimicrobial activity against Klebsiella pneumoniae isolate KPC 357 by Etest; format: functional
Procedure, shortened: (§2)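 Etest on each clinical isolate, run in triplicate and read per the manufacturer's instructions; the modal MIC is reported. Quality control strain P. aeruginosa ATCC 27853. Isolates stored at −80°C in double-strength skim milk and subcultured twice on Trypticase soy agar with 5% sheep blood at 35°C before testing.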

[4] = fT>MIC in Klebsiella pneumoniae isolate KPC 356 infected in human at 2 g administered as 4 hrs infusion every 8 hrs; format: functional
[5] = fT>MIC in Klebsiella pneumoniae isolate KPC 354 infected in human at 2 g administered as 4 hrs infusion every 8 hrs; format: functional
Klebsiella pneumoniae [6] = assay: Bacteriostatic activity against Klebsiella pneumoniae isolate KPC 359 in immunocompromized mouse thigh infection model at 2 g after 24 hrs; format: functional, organism-based; conditions: Thigh muscle; procedure, shortened: as §1
[7] = fT>MIC in Klebsiella pneumoniae isolate KPC 360 infected in human at 1 g administered as 4 hrs infusion every 8 hrs; format: functional
Klebsiella pneumoniae [8] = assay: Antimicrobial activity against Klebsiella pneumoniae isolate KPC 356 by broth microdilution method; format: functional
Procedure, shortened: (§3)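 MIC by CLSI broth microdilution, triplicate determinations, modal value reported. QC strain P. aeruginosa 27853. Isolates kept frozen at −80°C in skim milk and subcultured twice on blood agar (TSA + 5% sheep blood) at 35°C before use.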

Klebsiella pneumoniae [9] = assay: Antimicrobial activity against Klebsiella pneumoniae isolate KPC 361 in immunocompromized mouse thigh infection model assessed as reduction in bacterial load in mouse thigh at 1 g after 24 hrs; format: functional, organism-based; conditions: Thigh muscle; procedure, shortened: as §1
Klebsiella pneumoniae [10] = assay: Antimicrobial activity against Klebsiella pneumoniae isolate KPC 359 in immunocompetent mouse thigh infection model assessed as reduction in bacterial load in mouse thigh at 2 g after 24 hrs; format: functional, Thigh muscle
Procedure, shortened: (§4)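 Immunocompetent ICR mouse thigh model. Uranyl nitrate 5 mg/kg i.p. on day −3, no cyclophosphamide. Thighs inoculated i.m. with ~10⁸ CFU. From 2 h, s.c. doripenem regimens simulating human 1 or 2 g q8h 4-h infusions, given as three 8-h intervals; saline controls. Thighs homogenized in saline and plated at 24 h; change in log₁₀ CFU relative to 0-h untreated mice.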

[11] = fT>MIC in Klebsiella pneumoniae isolate KPC 361 infected in human at 2 g administered as 4 hrs infusion every 8 hrs; format: functional
[12] = fT>MIC in Klebsiella pneumoniae isolate KPC 354 infected in human at 1 g administered as 4 hrs infusion every 8 hrs; format: functional
Klebsiella pneumoniae [13] = assay: Antimicrobial activity against Klebsiella pneumoniae isolate KPC 353 in immunocompromized mouse thigh infection model assessed as decrease in bacterial density in mouse thigh at 1 g after 24 hrs; format: functional, Thigh muscle; procedure, shortened: as §1
Klebsiella pneumoniae [14] = assay: Antimicrobial activity against Klebsiella pneumoniae isolate KPC 356 in immunocompromized mouse thigh infection model assessed as decrease in bacterial density in mouse thigh at 1 g after 24 hrs; format: functional, Thigh muscle; procedure, shortened: as §1
[15] = fT>MIC in Klebsiella pneumoniae isolate KPC 357 infected in human at 2 g administered as 4 hrs infusion every 8 hrs; format: functional
Klebsiella pneumoniae [16] = assay: Antimicrobial activity against Klebsiella pneumoniae isolate KPC 360 by Etest; format: functional
Procedure, shortened: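 Clinical KPC-producing isolate stored at −80°C in double-strength skim milk and subcultured twice on blood agar (5% sheep blood) at 35°C before testing. Etest strip MIC read per manufacturer's interpretation, run in triplicate, modal value reported; quality control strain PSA 27853 included.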

[17] = fT>MIC in Klebsiella pneumoniae isolate KPC 359 infected in human at 1 g administered as 4 hrs infusion every 8 hrs; format: functional
Klebsiella pneumoniae [18] = assay: Antimicrobial activity against Klebsiella pneumoniae isolate KPC 359 by broth microdilution method; format: functional
Procedure, shortened: (§5)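 Clinical KPC-producing isolate, stored at −80°C in double-strength skim milk, subcultured twice on Trypticase soy agar with 5% sheep blood at 35°C. MIC by broth microdilution per CLSI methods, run in triplicate, modal MIC reported; quality control strain PSA 27853 included.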

[19] = fT>MIC in Klebsiella pneumoniae isolate KPC 353 infected in human at 1 g administered as 4 hrs infusion every 8 hrs; format: functional
Klebsiella pneumoniae [20] = assay: Antimicrobial activity against Klebsiella pneumoniae isolate KPC 354 by Etest; format: functional; procedure, shortened: as §2
Klebsiella pneumoniae [21] = assay: Antimicrobial activity against Klebsiella pneumoniae isolate KPC 356 in immunocompetent mouse thigh infection model assessed as reduction in bacterial load in mouse thigh at 2 g after 24 hrs; format: functional, Thigh muscle; procedure, shortened: as §4
[22] = fT>MIC in Klebsiella pneumoniae isolate KPC 356 infected in human at 1 g administered as 4 hrs infusion every 8 hrs; format: functional
Klebsiella pneumoniae [23] = assay: Antimicrobial activity against Klebsiella pneumoniae isolate KPC 356 in immunocompetent mouse thigh infection model assessed as reduction in bacterial load in mouse thigh at 1 g after 24 hrs; format: functional, Thigh muscle; procedure, shortened: as §4
Klebsiella pneumoniae [24] = assay: Antimicrobial activity against Klebsiella pneumoniae isolate KPC 353 by Etest; format: functional; procedure, shortened: as §2
Klebsiella pneumoniae [25] = assay: Antimicrobial activity against Klebsiella pneumoniae isolate KPC 357 by broth microdilution method; format: functional; procedure, shortened: as §3
[26] = fT>MIC in Klebsiella pneumoniae isolate KPC 360 infected in human at 2 g administered as 4 hrs infusion every 8 hrs; format: functional
Klebsiella pneumoniae [27] = assay: Antimicrobial activity against Klebsiella pneumoniae isolate KPC 360 by broth microdilution method; format: functional; procedure, shortened: as §5
Klebsiella pneumoniae [28] = assay: Antimicrobial activity against Klebsiella pneumoniae isolate KPC 361 by Etest; format: functional; procedure, shortened: as §2
[29] = fT>MIC in Klebsiella pneumoniae isolate KPC 353 infected in human at 2 g administered as 4 hrs infusion every 8 hrs; format: functional
Klebsiella pneumoniae [30] = assay: Antimicrobial activity against Klebsiella pneumoniae isolate KPC 361 by broth microdilution method; format: functional; procedure, shortened: as §3
Klebsiella pneumoniae [31] = assay: Antimicrobial activity against Klebsiella pneumoniae isolate KPC 354 in immunocompetent mouse thigh infection model assessed as reduction in bacterial load in mouse thigh at 1 g after 24 hrs; format: functional, Thigh muscle; procedure, shortened: as §4
[32] = fT>MIC in Klebsiella pneumoniae isolate KPC 359 infected in human at 2 g administered as 4 hrs infusion every 8 hrs; format: functional
Klebsiella pneumoniae [33] = assay: Antimicrobial activity against Klebsiella pneumoniae isolate KPC 354 in immunocompetent mouse thigh infection model assessed as reduction in bacterial load in mouse thigh at 2 g after 24 hrs; format: functional, Thigh muscle; procedure, shortened: as §4
[34] = fT>MIC in Klebsiella pneumoniae isolate KPC 357 infected in human at 1 g administered as 4 hrs infusion every 8 hrs; format: functional
Klebsiella pneumoniae [35] = assay: Antimicrobial activity against Klebsiella pneumoniae isolate KPC 354 in immunocompromized mouse thigh infection model assessed as decrease in bacterial density in mouse thigh at 1 g after 24 hrs; format: functional, Thigh muscle; procedure, shortened: as §1
Klebsiella pneumoniae [36] = assay: Antimicrobial activity against Klebsiella pneumoniae isolate KPC 353 by broth microdilution method; format: functional; procedure, shortened: as §3
Klebsiella pneumoniae [37] = assay: Antimicrobial activity against Klebsiella pneumoniae isolate KPC 359 by Etest; format: functional; procedure, shortened: as §2
Klebsiella pneumoniae [38] = assay: Antimicrobial activity against Klebsiella pneumoniae isolate KPC 357 in immunocompromized mouse thigh infection model assessed as decrease in bacterial density in mouse thigh at 1 g after 24 hrs; format: functional, Thigh muscle; procedure, shortened: as §1
Klebsiella pneumoniae [39] = assay: Antimicrobial activity against Klebsiella pneumoniae isolate KPC 354 by broth microdilution method; format: functional; procedure, shortened: as §3
Klebsiella pneumoniae [40] = assay: Antimicrobial activity against Klebsiella pneumoniae isolate KPC 356 by Etest; format: functional; procedure, shortened: as §2
Klebsiella pneumoniae [41] = assay: Antimicrobial activity against Klebsiella pneumoniae; format: functional

## C[C@@H](O)[C@H]1C(=O)N2C(C(=O)O)=C(S[C@@H]3CN[C@H](CNS(N)(=O)=O)C3)[C@H](C)[C@H]12 [DORIPENEM]
[1]
  fT>MIC: 0%
Klebsiella pneumoniae [2]
  Activity: inactive
Klebsiella pneumoniae [3]
  MIC: 6 µg/mL (≈ 14.3 µM)
[4]
  fT>MIC: 70%
[5]
  fT>MIC: 82.5%
Klebsiella pneumoniae [6]
  Activity: Active
[7]
  fT>MIC: 0%
Klebsiella pneumoniae [8]
  MIC: 8 µg/mL (≈ 19 µM)
Klebsiella pneumoniae [9]
  Activity: inactive
Klebsiella pneumoniae [10]
  log10cfu: 1
[11]
  fT>MIC: 0%
[12]
  fT>MIC: 70%
Klebsiella pneumoniae [13]
  log10cfu: 0.02
Klebsiella pneumoniae [14]
  log10cfu: 0.02
[15]
  fT>MIC: 70%
Klebsiella pneumoniae [16]
  MIC: 16 µg/mL (≈ 38 µM)
[17]
  fT>MIC: 0%
Klebsiella pneumoniae [18]
  MIC: 16 µg/mL (≈ 38 µM)
[19]
  fT>MIC: 70%
Klebsiella pneumoniae [20]
  MIC: 4 µg/mL (≈ 9.51 µM)
Klebsiella pneumoniae [21]
  log10cfu: 1
[22]
  fT>MIC: 52.5%
Klebsiella pneumoniae [23]
  log10cfu: 1
Klebsiella pneumoniae [24]
  MIC: 3 µg/mL (≈ 7.13 µM)
Klebsiella pneumoniae [25]
  MIC: 8 µg/mL (≈ 19 µM)
[26]
  fT>MIC: 52.5%
Klebsiella pneumoniae [27]
  MIC: 16 µg/mL (≈ 38 µM)
Klebsiella pneumoniae [28]
  MIC: > 32 µg/mL
[29]
  fT>MIC: 82.5%
Klebsiella pneumoniae [30]
  MIC: 32 µg/mL (≈ 76.1 µM)
Klebsiella pneumoniae [31]
  log10cfu: 1
[32]
  fT>MIC: 52.5%
Klebsiella pneumoniae [33]
  log10cfu: 1
[34]
  fT>MIC: 52.5%
Klebsiella pneumoniae [35]
  log10cfu: 0.02
Klebsiella pneumoniae [36]
  MIC: 4 µg/mL (≈ 9.51 µM)
Klebsiella pneumoniae [37]
  MIC: > 32 µg/mL
Klebsiella pneumoniae [38]
  log10cfu: 0.02
Klebsiella pneumoniae [39]
  MIC: 4 µg/mL (≈ 9.51 µM)
Klebsiella pneumoniae [40]
  MIC: 12 µg/mL (≈ 28.5 µM)

## C[C@@H](O)[C@H]1C(=O)N2C(C(=O)O)=C(S[C@@H]3CN[C@H](C(=O)N(C)C)C3)[C@H](C)[C@H]12 [MEROPENEM]
Klebsiella pneumoniae [41]
  MIC: 2 µg/mL (≈ 5.22 µM)
